In PMC9026613 (Current Therapeutic Research, Clinical and Experimental, 2022):
pEC50: −log10 of the molar value. Like-named read-outs stand apart in the source and are kept apart here.

Key:
[1] = tested on: 8 different human cardiac ion channels (including human ether-a-go-go related gene [hERG]); settings: 8 channels including hERG; nonclinical studies, ref not given; cited from earlier work
healthy volunteers [2] = assay type: in vivo, human
Method in brief: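 Single IV (0.03–1.5 mg) or SC (0.6 mg) dose, or IV placebo. Safety was monitored throughout the study by AE recording, vital signs, clinical laboratory tests, physical examination, 12-lead ECG and injection-site reaction checks. TEAEs were tallied per participant by treatment.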

healthy volunteers [3] = assay: Concentration-QTc analysis, Emax model; assay type: in vivo, human; settings: for ΔΔQTcF estimate at geometric mean Cmax: Emax model prediction, mean (90% CI)
Method in brief: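 Placebo-adjusted ΔQTcF for each subject and time point = individual ΔQTcF minus the estimated time effect at that point. ΔΔQTcF predicted at the geometric mean peak concentration per dose.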

[4] = Pharmacokinetics of dasiglucagon in plasma after IV or SC dosing, Phase I trial; assay type: in vivo, human
Method in brief: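 Single IV doses of 0.03, 0.1, 0.3, 0.6 or 1.5 mg from a 4 mg/mL solution diluted with vehicle, after a fast of ≥8 h. One cohort got 0.6 mg SC into the abdomen by prefilled syringe. Plasma sampled over 4 h (IV) or 5 h (SC). Dose proportionality by log–log power-model regression (90% CI of slope). Absolute bioavailability from a linear model of AUC, SC versus IV 0.6 mg.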

dogs = settings: cardiovascular telemetry; nonclinical studies, ref not given; cited from earlier work
[5] = 0.6 mg single subcutaneous dose, other clinical trials; ref not given; cited from earlier work
healthy volunteers [6] = assay: Antidasiglucagon antibody assessment; parameters: species or system human; settings: in vivo
plasma glucose [7] = assay: Plasma glucose response; assay type: in vivo, human
healthy volunteers [8] = assay type: in vivo, human; remark: listed apart in the source
plasma glucose [9] = settings: following insulin-induced hypoglycemia; cited from earlier work
healthy volunteers [10] = assay: Concentration-QTc analysis, linear mixed-effects model; assay type: in vivo, human; settings: not significant at the 0.1 level
healthy volunteers [11] = assay: Cardiac repolarization: by-time point analysis of QTcF; assay type: in vivo, human; settings: least squares mean
Method in brief: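 Single IV dose of test compound or placebo. Continuous Holter 12-lead ECG with supine rest ≥15 min. Extractions at 45, 30 and 15 min predose and at 5–240 min and 24 h postdose, up to 10 nonoverlapping 10-s replicates per point. Lead II was primary. QTcF=QT/RR^1/3. Analysed in a linear mixed-effects model on ΔQTcF (fixed: time, treatment, interaction; baseline covariate), placebo pooled.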

[12] = cited from earlier work

In the case of CC(C)C[C@H](NC(=O)[C@H](Cc1c[nH]c2ccccc12)NC(=O)[C@H](CCCCN)NC(=O)[C@@H](NC(=O)[C@H](Cc1ccccc1)NC(=O)[C@H](CCC(=O)O)NC(=O)[C@H](CCC(=O)O)NC(=O)[C@H](C)NC(=O)[C@H](CCCNC(=N)N)NC(=O)[C@H](C)NC(=O)C(C)(C)NC(=O)[C@H](CC(=O)O)NC(=O)[C@H](CC(C)C)NC(=O)[C@H](Cc1ccc(O)cc1)NC(=O)[C@H](CCCCN)NC(=O)[C@H](CO)NC(=O)[C@H](Cc1ccc(O)cc1)NC(=O)[C@H](CC(=O)O)NC(=O)[C@H](CO)NC(=O)[C@@H](NC(=O)[C@H](Cc1ccccc1)NC(=O)[C@@H](NC(=O)CNC(=O)[C@H](CCC(N)=O)NC(=O)[C@H](CO)NC(=O)[C@@H](N)Cc1c[nH]cn1)[C@@H](C)O)[C@@H](C)O)C(C)C)C(=O)N[C@@H](CCC(=O)O)C(=O)N[C@@H](CO)C(=O)N[C@H](C(=O)O)[C@@H](C)O [dasiglucagon], the “effect on human cardiac ion channels in vitro” value [1] is given as “no effect”, the “participants who experienced nausea” value (healthy volunteers [2]; 0.6 mg SC cohort) is given as 4 out of 6 and the participants who vomited (healthy volunteers [2]; 0.6 mg SC cohort) is given as 3 out of 6. For the same molecule, the dizziness (healthy volunteers [2]; SC and IV dasiglucagon cohorts) was 2 participants, the extravasation (healthy volunteers [2]; SC and IV dasiglucagon cohorts) was 2 participants and the headache (healthy volunteers [2]; SC and IV dasiglucagon cohorts) was 2 participants. For the same molecule, the nausea (healthy volunteers [2]; SC and IV dasiglucagon cohorts) was 9 participants, the vomiting (healthy volunteers [2]; SC and IV dasiglucagon cohorts) was 4 participants and the “ECG-related TEAEs or TEAEs in the system organ class cardiac disorders” value (healthy volunteers [2]; all cohorts) was “no ECG-related TEAEs”. The “participants reporting treatment-emergent AEs (TEAEs)” value (healthy volunteers [2]; all dasiglucagon cohorts, 14 out of 42) was 33.3%, the “effect on vital signs or safety laboratory parameters” value (healthy volunteers [2]; in vivo) was “No effect” and the injection site reactions (healthy volunteers [2]; spontaneous pain (0.1 mg IV), hematoma (0.6 mg SC), both mild) was “Two injection site reactions”. The “Emax (maximum estimated effect on ΔΔQTcF)” value (healthy volunteers [3]; Emax model, all IV data, P = 0.0137) was 3.6 ms, the “treatment effect–specific intercept” value (healthy volunteers [3]; Emax model, not significant at the 0.1 level) was -0.44 ms and the “ΔΔQTcF estimate at geometric mean Cmax” value (healthy volunteers [3]; IV 0.03 mg, n = 36 overall) was 1.61 ms. For the same molecule, the “ΔΔQTcF estimate at geometric mean Cmax” value (healthy volunteers [3]; IV 0.1 mg) was 2.61 ms, the “ΔΔQTcF estimate at geometric mean Cmax” value (healthy volunteers [3]; IV 0.3 mg) was 2.93 ms and the “ΔΔQTcF estimate at geometric mean Cmax” value (healthy volunteers [3]; IV 0.6 mg) was 3.01 ms. The “ΔΔQTcF estimate at geometric mean Cmax” value (healthy volunteers [3]; IV 1.5 mg) was 3.13 ms, the pEC50 (healthy volunteers [3]; read-out: amount that produces half the effect of Emax, Emax model, plasma concentration, not significant at the 0.1 level) was 9.37 and the “dose proportionality of AUC and Cmax” value ([4]; IV dose cohorts 0.03 to 1.5 mg, power model) was “dose-proportional”. The half-life ([4]; human, plasma, iv) was ~18 min, the Cmax ([4]; human, plasma, iv, 0.03 mg) was 0.568 nM and the Cmax ([4]; human, plasma, iv, 0.1 mg) was 2.39 nM. The Cmax ([4]; human, plasma, iv, 0.3 mg) was 6.46 nM, the AUC(0-inf) ([4]; human, plasma, iv, 0.6 mg) was 4.63 nM·h and the Cmax ([4]; human, plasma, iv, 0.6 mg) was 10.2 nM. It also gave a Cmax ([4]; human, plasma, iv, 1.5 mg) of 57.9 nM, an AUC(0-inf) ([4]; human, plasma, sc, 0.6 mg) of 2.36 nM·h and an AUC(0-t) ([4]; human, plasma, sc, 0.6 mg) of 2.36 nM·h. It also gave a Cmax ([4]; human, plasma, sc, 0.6 mg) of 1.53 nM, a bioavailability ([4]; human, plasma, sc, 0.6 mg) of ~51% and a half-life ([4]; human, plasma, sc, 0.6 mg) of ~30 min. The “potential for QTc prolongation in dogs” value (dogs) was “no potential for QTc prolongation”, the “maximum concentrations observed in any clinical trial” value [5] was 5000 to 6000 pmol/L and the “cross-reactivity of antibodies to endogenous glucagon” value (healthy volunteers [6]) was “no cross-reactivity”. The “Median time to Cmax, glucose” value (plasma glucose [7]; IV 0.03 mg) was 17.5 min, the “mean maximum glucose concentration (Cmax, glucose)” value (plasma glucose [7]; IV 0.03 mg, healthy volunteers) was 135 mg/dL and the “Median time to Cmax, glucose” value (plasma glucose [7]; IV 1.5 mg) was 42.5 min. The “mean maximum glucose concentration (Cmax, glucose)” value (plasma glucose [7]; IV 1.5 mg, healthy volunteers) was 160 mg/dL, the “plasma glucose level after subcutaneous dosing” value (plasma glucose [7]; SC 0.6 mg, healthy volunteers) was 172 mg/dL and the “Mean ΔΔHR” value (healthy volunteers [8]; IV 0.03 mg, 5 minutes postdose (lowest value)) was “–7.0 bpm”. For the same molecule, the “Mean ΔΔHR” value (healthy volunteers [8]; IV 0.6 mg, 24 hours postdose (highest value)) was 7.5 bpm, the “effect on PR interval” value (healthy volunteers [8]; IV 0.03 to 1.5 mg) was “did not have a clinically relevant effect” and the “effect on QRS duration” value (healthy volunteers [8]; IV 0.03 to 1.5 mg) was “did not have a clinically relevant effect”. For the same molecule, the “mean placebo-corrected change from baseline in heart rate (ΔΔHR)” value (healthy volunteers [8]; all studied IV doses 0.03 to 1.5 mg) was < 10 bpm, the “Median time to plasma glucose recovery vs reconstituted lyophilized glucagon” value (plasma glucose [9]) was “comparable” and the treatment effect-specific intercept (healthy volunteers [10]) was 0.8 ms. The “Mean ΔΔQTcF” value (healthy volunteers [11]; IV 0.03 mg, 40 minutes postdose) was -3.4 ms, the “Mean ΔΔQTcF” value (healthy volunteers [11]; IV 0.1 mg, 180 minutes postdose) was 12.3 ms and the “stability in aqueous solutions” value [12] was “stable in aqueous solutions”.
